Measured values from ChEMBL document CHEMBL1148129, “Reversal of multidrug resistance by tropane alkaloids from the stems of Erythroxylum rotundifolium” (2002).
Converted amounts (≈) assume the structure as drawn. The source made the active and inactive calls. The rule behind the calls is not given here.

Columns and labels:
[1] = Cytotoxicity against human BC1 cells; assay type: functional; conditions: read-out: ED50 (the source's name)
Lu1 = assay: Cytotoxicity against human Lu1 cells; assay type: functional; conditions: read-out: ED50 (the source's name)
KB = assay: Cytotoxicity against human KB cells; assay type: functional; conditions: read-out: ED50 (the source's name)
Summary of the method: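 Parental (drug-sensitive) KB oral epidermoid carcinoma cells were exposed to test compound without vinblastine. Cytotoxicity is reported as ED50 in µg/mL.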

[2] = Cytotoxicity against human KBV1 cells in presence of vinblastine; assay type: functional; conditions: KB-V1, read-out: ED50 (the source's name)
Summary of the method: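 Multidrug-resistant oral epidermoid carcinoma KB-V1 cells were incubated with test compound in the presence of vinblastine at 1.0 µg/mL. Cytotoxicity is reported as ED50 in µg/mL.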

[3] = Cytotoxicity against human KBV1 cells in absence of vinblastine; assay type: functional; conditions: KB-V1, read-out: ED50 (the source's name)
Summary of the method: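 Multidrug-resistant oral epidermoid carcinoma KB-V1 cells were incubated with test compound alone, with no vinblastine added. Cytotoxicity is reported as ED50 in µg/mL.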

Col2 = assay: Cytotoxicity against human Col2 cells; assay type: functional; conditions: read-out: ED50 (the source's name)
LNCaP = assay: Cytotoxicity against human LNCAP cells; assay type: functional; conditions: read-out: ED50 (the source's name)
ASK = assay: Cytotoxicity against human ASK cells at 20 ug/mL; assay type: functional, cell-based

| SMILES | EC50 [1] | EC50 (Lu1) | EC50 (KB) | EC50 [2] | EC50 [3] | EC50 (Col2) | EC50 (LNCaP) | Activity (ASK) |
| --- | --- | --- | --- | --- | --- | --- | --- | --- |
| CN1C2C[C@H](O)CC1[C@@H](OC(=O)c1ccccc1)C2 (some centres not stated) | > 20 mg/L | > 20 mg/L | > 20 mg/L | > 20 mg/L | > 20 mg/L | – | – | – |
| COc1cc(/C=C/C(=O)O[C@@H]2C[C@@H]3[C@@H](OC(=O)c4ccccc4)[C@@H](OC(C)=O)[C@H](C2)N3C)cc(OC)c1OC | 14.6 mg/L (≈ 27.1 µM) | > 20 mg/L | 14.8 mg/L (≈ 27.4 µM) | 1.1 mg/L | 13.2 mg/L (≈ 24.5 µM) | > 20 mg/L | 14.9 mg/L (≈ 27.6 µM) | inactive |
| COc1cc(/C=C\C(=O)O[C@H]2C[C@H]3C[C@H](OC(=O)c4ccccc4)[C@@H](C2)N3C)cc(OC)c1OC | > 20 mg/L | > 20 mg/L | > 20 mg/L | 0.3 mg/L | 3.5 mg/L (≈ 7.27 µM) | – | – | – |
| COc1cc(/C=C/C(=O)O[C@H]2C[C@H]3C[C@H](OC(=O)c4ccccc4)[C@@H](C2)N3C)cc(OC)c1OC | 15.3 mg/L (≈ 31.8 µM) | > 20 mg/L | 10.3 mg/L (≈ 21.4 µM) | 0.2 mg/L | 3.6 mg/L (≈ 7.48 µM) | 5.1 mg/L (≈ 10.6 µM) | 10 mg/L (≈ 20.8 µM) | inactive |
| COc1cc(/C=C/C(=O)O[C@@H]2C[C@@H]3[C@@H](OC(=O)c4ccccc4)[C@@H](O)[C@H](C2)N3C)cc(OC)c1OC | > 20 mg/L | > 20 mg/L | > 20 mg/L | 0.3 mg/L | 2.6 mg/L (≈ 5.23 µM) | > 20 mg/L | 6.7 mg/L (≈ 13.5 µM) | inactive |
| COc1cc(/C=C/C(=O)O[C@@H]2C[C@@H]3[C@@H](OC(=O)c4cc(OC)c(OC)c(OC)c4)[C@@H](O)[C@H](C2)N3C)cc(OC)c1OC | 6.1 mg/L (≈ 10.4 µM) | 14.6 mg/L (≈ 24.8 µM) | 12.6 mg/L (≈ 21.4 µM) | 6.6 mg/L | 20 mg/L (≈ 34 µM) | 10.4 mg/L (≈ 17.7 µM) | 15 mg/L (≈ 25.5 µM) | inactive |
